Screening results from PubChem BioAssay.
CAL PDZ FP-1 = inhibitors of human CAL PDZ peptide binding; Q9HD26; purified CAL PDZ, TMR-peptide fluorescence polarization, 1 h; inhibition, % at 24.9 µM; hit rate 0.92% among 300,000; AID 602252;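 active means mean inhibition of at least 30% with at least half of replicates also reaching 30%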;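 further: 0% = DMSO neutral control and 100% = excess unlabeled competitor peptide PRC23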
LANA-H2B inh = blocks KSHV LANA binding to histone H2A/H2B. Q9QR71. hit rate 0.6% among 320,000. inhibition, % (no concentration beside the values). cell-free LANA-H2A/H2B peptide, fluorescence polarization; in the data active means inhibition mostly above about 10%, no sharp cut-off; inactive means mostly below about 6.7%
CaV13 FRET inh = Disruptors of the CACNA1D IQ motif to Ca2+-dependent inactivation inhibitor domain association, primary screening, Förster resonance energy transfer in intact living …. HEK cells, CFP/YFP FRET ICDI-IQ, plate reader, 10 min; percent FRET-ratio fall versus neutral wells. inhibition, % at 12.3 µM. hit rate 0.098% among 340,000. AID 743397;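 active means mean replicate inhibition of at least 30% and at least 1% of replicates passing that level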;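 further: 0% = median of the neutral control wells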
CAL PDZ FP-2 = human CAL PDZ-peptide interaction inhibition; Q9HD26; AID 504414; inhibition, % at 20 µM; hit rate 0.02% among 330,000; purified CAL PDZ, TMR-peptide fluorescence polarization, 1 h;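 active means highest replicate inhibition of at least 40%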;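 further: plate controls were DMSO neutral control wells for no effect and unlabeled competitor peptide control wells for full effect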
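material = purified tagged CAL PDZ domain construct (CerCALP) | compound dosing = 20 µM, one dose | times = 1 h at RT | measured by = fluorescence polarization from S- and P-plane intensities, G-factor corrected | read-out = inhibition from polarization loss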
LANA DNA inh = inhibitors of KSHV LANA C-terminal domain DNA binding; hit rate 0.078% among 340,000; inhibition, % at 9 µM; MBP-C-LANA/FAM-LBS DNA binding, fluorescence polarization; AID 504423;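 active means highest replicate inhibition at or above 60% at 9 µM, even if other replicates fall short; inactive means all replicates below 60% inhibition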;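 further: 0% = neutral control wells and 100% = 4 µM acridine orange control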
Keap1-Nrf2 PPI = disrupts human Keap1 binding to Nrf2 peptide; inhibition, % at 9.4 µM; Q14145; hit rate 0.15% among 340,000; Keap1 Kelch-Nrf2 peptide fluorescence polarization, 1536-well; in the data active means inhibition above about 12%;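 further: human Keap1 Kelch domain with fluorescein labeled Nrf2 9mer peptide probe; 0% = neutral control wells and 100% = peptide positive control; higher means more block of Keap1 binding to Nrf2 peptide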
Target sequence (Q14145 whole entry, looked up, the tested form may be a part): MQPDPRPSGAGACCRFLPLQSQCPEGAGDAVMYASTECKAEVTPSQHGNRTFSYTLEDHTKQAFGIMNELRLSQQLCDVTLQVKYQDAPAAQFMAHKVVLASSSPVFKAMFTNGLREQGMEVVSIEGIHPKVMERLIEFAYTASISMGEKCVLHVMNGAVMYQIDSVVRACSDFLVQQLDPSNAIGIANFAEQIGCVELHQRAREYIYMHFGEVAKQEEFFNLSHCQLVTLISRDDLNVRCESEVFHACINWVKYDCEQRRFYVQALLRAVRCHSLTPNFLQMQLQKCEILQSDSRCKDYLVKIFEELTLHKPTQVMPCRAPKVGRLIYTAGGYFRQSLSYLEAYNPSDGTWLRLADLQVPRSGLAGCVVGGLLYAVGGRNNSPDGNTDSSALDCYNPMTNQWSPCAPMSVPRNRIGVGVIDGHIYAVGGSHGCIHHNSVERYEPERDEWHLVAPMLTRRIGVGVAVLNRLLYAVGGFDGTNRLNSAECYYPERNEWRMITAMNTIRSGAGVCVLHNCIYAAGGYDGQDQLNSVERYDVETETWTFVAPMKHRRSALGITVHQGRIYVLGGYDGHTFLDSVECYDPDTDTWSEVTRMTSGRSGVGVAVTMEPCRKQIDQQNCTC
The depositor's hits bear a star; / = not tested or not shown; + = active, no number; ! = not confirmed by another sample. This is a sample that favours compounds with a hit; in the whole collection about 1.5% have one here.

SMILES	CAL PDZ FP-1	LANA-H2B inh	CaV13 FRET inh	CAL PDZ FP-2	LANA DNA inh	Keap1-Nrf2 PPI
CN1C[C@@H]2[C@@H]3C(=O)N(C)C(=O)[C@@H]3[C@](Cc3ccccc3)(C1=O)N2C(=O)c1ccccc1	-4	/	-11	0	1	1
C=C1c2cccc(O)c2C(=O)C2C(=O)[C@]3(O)C(=O)C(C(N)=O)C(=O)[C@@H](N(C)C)[C@@H]3[C@@H](O)[C@H]12 (some centres undefined)	17	/	-6	1	126*	12*
O=C(O)c1cccc(Cn2c(Cl)c(/C=N/NC(=O)c3ccccc3O)sc2=O)c1	7	15*	-7	-1	0	0
Brc1ccc(-c2cn3nc4c(nc3n2)CCCC4)cc1	-19	18	1	-5	16	-1
O=C1CC(c2c[nH]c3ccccc23)C(=O)N1 (centres undefined)	-7	30*	-6	-3	2	4
CC(=O)NCCCCCCNC(C)=O	1	31*!	-4	0	-1	-2
N#CC1(NC(=O)COC(=O)C2=COCCO2)CCCCC1	/	9	-6	1	/	194*
CC(C)=CCc1c(-c2ccc(O)cc2O)oc2c3c(cc(O)c2c1=O)OC(C)(C)C=C3	/	23*	/	/	/	/
Nc1nc(O)c(N=Nc2ccc(S(N)(=O)=O)cc2)c(=O)[nH]1	/	0	-19	/	/	/
COc1cc(C(=O)NNC(=O)c2ccc3c(c2)OCCO3)cc(OC)c1OC	92*	3	-8	0	1	-3
CCc1nc2ccc(C(=O)NCCc3c[nH]c4ccccc34)cn2c1N(C)Cc1ccc(N(C)C)cc1	/	/	-6	/	/	/
COc1ccccc1N(CC(=O)Nc1cc(S(=O)(=O)N(C)C)ccc1C)S(=O)(=O)c1cccs1	68*	2	-5	7	6	2
Nc1nc(C2CCCN2S(=O)(=O)c2ccc(Cl)cc2)cs1 (centres undefined)	46*	-3	/	-3	0	-4
O=C(O)Cc1sc(Nc2cccc3ccccc23)nc1-c1ccc(Cl)cc1	62*	-2	-4	/	0	-2
COc1ccc(/C=N/N2CCN(Cc3ccc(C)cc3)CC2)cc1Br	72*	1	-20	7	4	-3
CN(C)c1ccc(-c2ccnc3c2CC(C)(C(=O)NCc2ccco2)O3)cc1 (centres undefined)	/	/	-3	/	/	/
Cc1cccc(C)c1NC(=O)C(C1CC1)n1c(-c2ccc(C(F)(F)F)cc2)nc2ccccc21 (centres undefined)	/	/	-7	/	/	/
CC(=O)Nc1cccc(NC(=O)CCNC(=O)c2ccc(Cl)cc2)c1	-4	0	-4	0	0	-2
Cc1cccn2c(=O)c3cc(C(N)=S)c(=N)n(CCCOC(C)C)c3nc12	-3	1	34*	-3	-3	-1
Cn1c(N)c(C(=O)COC(=O)/C=C/c2ccc(Cl)cc2)c(=O)n(C)c1=O	-1	92*	-6	-1	-2	-2
O=C(CN1C(=O)NC(c2ccc(F)cc2)C1=O)NC1CCCCC1 (centres undefined)	88*	-2	/	-1	-1	4
O=C(NNc1cc(N2CCCC2)nc(N2CCCC2)n1)c1ccc([N+](=O)[O-])cc1	30*	8	64*	-2	0	1
O=C(CNC(=O)OCc1ccccc1)NC1CCCCCC1	2	17*	-5	1	1	-2
COc1cccc(NC(=O)c2cc(-c3ccc(C)o3)nc3ccccc23)c1	1	-5	/	-3	-2	-4
CCCC(=O)Nc1cc(S(=O)(=O)N2CCCCC2)ccc1N1CCOCC1	59*	4	-6	0	2	5
SMILES	CAL PDZ FP-1	LANA-H2B inh	CaV13 FRET inh	CAL PDZ FP-2	LANA DNA inh	Keap1-Nrf2 PPI
O=C(NNC(=O)c1ccc[nH]1)Nc1cccc(C(F)(F)F)c1	71*	-2	-3	-1	0	4
O=C(CSc1n[nH]c(-c2ccncc2)n1)Nc1ccccc1	-2	-7	-3	-1	-1	-3
CCOC(=O)/C=C1\SCC(=O)N1Cc1nnc(-c2ccccc2Br)o1	60*	-3	/	-2	2	-2
CC(=O)c1cc(C(=O)Nc2ccc3ccccc3c2)c(C)o1	/	-2	-3	-1	0	-2
Cc1cc(=O)c(C(=O)O)nn1-c1ccccc1C(F)(F)F	/	0	-7	0	0	-4
O=C(O)Cc1ccc(N=Nc2c(O)c(C(=O)O)cc3ccccc23)cc1	-3	-11	-4	-1	92*	-2
CNC(=O)c1cc(Nc2nnc(C)c3ccccc23)ccc1OC	35*	0	/	/	-1	1
CSc1ccccc1NC(=O)CN1CCN(S(=O)(=O)c2ccccc2[N+](=O)[O-])CC1	+	0	-3	-1	-1	0
CC(C)[C@H](NC(=O)c1ccc(Cl)c(Cl)c1)C(=O)N1CCC[C@H]1C(=O)NCCc1ccccc1Cl	/	/	-2	/	/	/
S=C(SCc1nc(-c2ccc(Cl)cc2)no1)N1CCSCC1	/	/	-22	/	/	/
COc1ccc(CN2CCNC(=O)C2CC(=O)N(C)CCC2CCOCC2)cc1OC (centres undefined)	93*	-3	-6	0	0	2
CN(CC(=O)Nc1cccc(F)c1)C(=O)c1ccc2c(=O)n3c(nc2c1)CCC3	-4	-3	-5	-1	0	5
O=C1c2ccccc2/C(=C\c2ccc(O[C@@H]3CCCCO3)cc2)N1c1ccccc1	/	/	-6	/	/	/
O=C(Nc1cccc(-n2cnnn2)c1)c1ccc(OC(F)(F)F)cc1	98*	-1	-8	-2	1	0
CC1(NC(=O)CCc2nc3sc4c(c3c(=O)[nH]2)CCCC4)CCS(=O)(=O)C1 (centres undefined)	-3	1	-6	-2	-1	-3
Cc1cc(NC(=O)CSc2ccc(-c3cccc([N+](=O)[O-])c3)nn2)no1	56*	-3	-2	0	-11	-2
CC(=O)Nc1cccc(NC(=O)CSc2n[nH]c(-c3ccccc3)n2)c1	/	20*	-16	0	-1	-3
CCC(CC)C(C(=O)NCc1ccccc1)N1CCN(CCN2CCOCC2)CC1 (centres undefined)	/	/	-5	/	/	/
CN(C)c1ccc(/C=[N+](\[O-])C2N(c3ccccc3)C(=S)SC2(C)C)cc1 (centres undefined)	-4	-4	-18	0	0	-5
C[C@H](CO)N1C[C@H](C)[C@@H](CN(C)S(=O)(=O)c2ccc(F)cc2)Oc2ncc(Br)cc2C1=O	/	/	-5	/	/	/
CCC(C)(C)NC(=O)CN(Cc1ccco1)C(=O)CCC(=O)Nc1nccs1	64*	-3	-3	0	3	-12
Cc1nn(C)c(=O)c(N)c1-c1cc(-c2ccc(Cl)c(Cl)c2)n[nH]1	/	2	-4	/	/	/
COc1cccc(C(=O)Nc2ccc(C(=O)NCC3CCCO3)cc2)c1 (centres undefined)	/	1	-5	0	3	3
OC[C@@H]1[C@@H](c2ccc(F)cc2)C(c2cccc(Cl)c2)=NN1c1ccccc1	3	/	-7	0	2	-1
Oc1[nH]c2ccccc2c1N=Nc1ccc(F)cc1	2	-4	-12	1	4	4
c1cncc(-c2nc3ccccc3[nH]2)c1	-2	7	/	-1	-1	3
CCCc1nc2ccc(C(=O)OC)cn2c1Cc1ccccc1OC	/	/	-10	/	/	/
